# High-throughput results (PubChem)
# A selection: hits, their analogues and other compounds. The true share with any hit is near 3.6%.
# VIM-2 inh: inhibitors of Pseudomonas aeruginosa VIM-2 metallo-beta-lactamase. 0.89% of 290,000 active. purified VIM-2, nitrocefin hydrolysis, epi-absorbance fluorescence. inhibition, % at 5.6 µM;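 active = inhibition above the mean of all tested compounds plus 3 SD, cutoff set per screening run, cut at about 7.5% in these data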;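 also: red hydrolysis product quenches plate fluorescence so inhibitors raise well fluorescence; 0% = enzyme with DMSO and 100% = DMSO without enzyme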
# IMP-1 inh: inhibitors of Pseudomonas aeruginosa IMP-1 metallo-beta-lactamase; inhibition, % at 5.6 µM; 0.45% of 290,000 active; purified IMP-1, nitrocefin hydrolysis, epi-absorbance fluorescence; AID 1556;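 active = inhibition above the mean plus 3 SD of all compounds in the same screening run, cut at about 4.5% in these data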;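 also: 0% = IMP-1 with DMSO and 100% = DMSO wells lacking enzyme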
#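 Material – recombinant IMP-1 enzyme, purified · Amount – IMP-1 0.2 nM before substrate addition · Medium – HEPES buffer pH 7.1 with ZnSO4 and Brij 35 · Timing – 25 °C, 15 min preincubation, 25 min reaction · Measured by – plate fluorescence quenching by hydrolysis product, ex 480/em 530 nm · Read-out – percent enzyme inhibition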
# PAFAH1B2 inh: PAFAH1B2 (human) inhibition | AID 492953 | 1.2% of 340,000 active | P68402 | inhibition, % at 3.39 µM | recombinant PAFAH1B2, FP-rhodamine activity probe, fluorescence polarization;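 active = inhibition above the mean of all tested compounds plus 3 SD, cut at about 24% in these data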;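 also: 0% = enzyme with DMSO and 100% = wells lacking PAFAH1B2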
# pPAFAH inh: pPAFAH (human) enzyme inhibition | Q13093 | 1.5% of 330,000 active | recombinant pPAFAH, FP-rhodamine probe fluorescence polarization | inhibition, % at 3.39 µM;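 active = inhibition above the mean inhibition across the screen plus 3 SD, cut at about 25% in these data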;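 also: inhibitors block binding of the rhodamine activity-based probe so polarization drops; 0% = enzyme with DMSO and 100% = wells lacking pPAFAH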
# Target sequence (Q13093 whole entry, looked up): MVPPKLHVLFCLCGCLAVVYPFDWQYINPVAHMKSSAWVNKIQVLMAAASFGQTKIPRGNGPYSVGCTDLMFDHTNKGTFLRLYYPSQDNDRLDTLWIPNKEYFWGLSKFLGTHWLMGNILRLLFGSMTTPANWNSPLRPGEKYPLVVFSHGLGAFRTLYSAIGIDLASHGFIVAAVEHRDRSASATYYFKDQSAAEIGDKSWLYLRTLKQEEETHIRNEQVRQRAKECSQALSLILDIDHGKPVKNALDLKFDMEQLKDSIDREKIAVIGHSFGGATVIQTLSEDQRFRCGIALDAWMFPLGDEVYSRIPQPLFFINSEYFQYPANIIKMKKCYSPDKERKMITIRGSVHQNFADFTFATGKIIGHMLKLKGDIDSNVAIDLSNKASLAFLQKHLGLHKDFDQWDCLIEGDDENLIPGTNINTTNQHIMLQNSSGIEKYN
# PAFAH2 FP inh: inhibitors of human PAFAH2 | AID 492956 | Q99487 | recombinant PAFAH2, FP-rhodamine activity probe, fluorescence polarization | 0.99% of 340,000 active | inhibition, % at 3.39 µM;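 active = inhibition above the mean over all tested compounds plus 3 SD, cut at about 30% in these data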;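 also: inhibitors block probe labeling of enzyme so polarization drops; 0% = enzyme with DMSO and 100% = wells lacking PAFAH2 protein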
# PAFAH1B3 inh: inhibitors of human PAFAH1B3; Q15102; recombinant PAFAH1B3, FP-rhodamine probe, fluorescence polarization; inhibition, % at 3.39 µM; 0.28% of 340,000 active; AID 492972;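 active = inhibition above the screen-wide average of all tested compounds plus 3 SD, cut at about 25% in these data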;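 also: 0% = enzyme with DMSO only and 100% = wells lacking PAFAH1B3 protein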
# Numbers without * were called inactive; · = no result given.
SMILES,VIM-2 inh,IMP-1 inh,PAFAH1B2 inh,pPAFAH inh,PAFAH2 FP inh,PAFAH1B3 inh
Cc1ccc(S(=O)(=O)N2CCC(C(=O)Nc3ccc(S(=O)(=O)N4CCCC4)cc3)CC2)cc1,·,·,8,-11,-3,-3
O=C(COC(=O)CCC1CCCC1)Nc1cccc(S(=O)(=O)N2CCOCC2)c1,·,·,-2,25*,15,-2
COc1cccc(Nc2nc3ccccc3n3cnnc23)c1,7.8*,-4,0,4,0,1
Cc1ccc(CNC(=O)c2ccc(CNS(=O)(=O)c3ccc4c(c3)C(C)(C)C(=O)N4C)cc2)o1,0,-3,6,0,10,3
COc1cc(/C=C2\SC(c3ccc(C)cc3)=NC2=O)cc(OC)c1O,4,2,8,8,16,6
CC1=C/C(=C(\c2cc(C)c(O)c(Br)c2)c2ccccc2S(=O)(=O)O)C=C(Br)C1=O,-4,-13,-17,-4,-31,-26
O=C(NCC(=O)N1CCN(c2ccccn2)CC1)c1ccc(Br)o1,-2,-3,1,-9,12,6
CC(=O)C[C@@H](O)CC(=O)[C@H]1OC(=O)CCCCCc2ccccc21,·,·,7,5,0,13
COc1ccc(C(=O)N/N=C(\C)c2ccc3c(c2)C2C=CCC2C(c2ccccc2)N3)cc1 (configuration not stated),-4,-1,-3,10,8,1
Cc1nc(N)nc(N)c1/C=C/C(C)(C)c1ccc(Cl)cc1,1,-1,42*,·,6,0
CCN1CCN(c2ccc(S(=O)(=O)N3CCCCC3)cc2NC(=O)/C=C/c2ccc(Cl)cc2)CC1,·,·,-1,·,0,-1
CCCN1CNC(=S)N(Cc2ccccc2)C1,0,-2,2,0,5,4
N/C(=N\OC(=O)C12CC3CC(CC(C3)C1)C2)c1ccccn1,-2,-2,24*,-1,20,7
COc1ccc(O)c(C(=O)c2cc(SCC(=O)O)c3nc4sc5c(c4c(=O)n3c2)CCCC5)c1,0,-1,1,28*,-5,15
C=CCN(C(=O)Cn1nc(C)n2c(cc3cc(C)ccc32)c1=O)c1ccccc1,2,1,13,3,13,10
COc1cc(/C=N/N2CCCCC2)cc([N+](=O)[O-])c1O,-1,-3,-1,28*,6,11
COc1cccc(C(C[N+](=O)[O-])c2c(C)[nH]n(-c3ccccc3)c2=O)c1 (configuration not stated),12*,2,8,-1,4,4
Cc1ccc(C)c(NC(=O)COC(=O)c2cccc(S(=O)(=O)N3CCCCC3)c2)c1,·,·,4,10,7,-2
O=C(NCCN1CCOCC1)c1ccc(S(=O)(=O)Nc2ccccc2)cc1,·,·,4,21,3,11
CCOc1ccccc1C(=O)N[C@H](C(=O)OCc1csc(CC(=O)Nc2ccc(C)cc2)n1)C(C)C,·,·,0,33*,8,3
CCC(C)(CN(C)C)OC(=O)c1ccccc1 (configuration not stated),·,·,0,2,1,9
COC(=O)c1c(NC(=O)CC2Nc3cc(C)c(C)cc3NC2=O)sc(C)c1C (configuration not stated),-1,4.6*,2,2,-11,4
Cc1ccccc1Nc1nc(N)nc(COC(=O)c2ccccc2)n1,-4,-4,-5,2,4,-6
COc1ccccc1N(CC(=O)Nc1ccc(Br)cc1F)S(=O)(=O)c1cccs1,·,·,-5,·,-2,-4
O=C1C(Cl)=C(Nc2ccccc2O)C(=O)N1c1ccccc1,9.3*,-5,4,15,12,-1
SMILES,VIM-2 inh,IMP-1 inh,PAFAH1B2 inh,pPAFAH inh,PAFAH2 FP inh,PAFAH1B3 inh
Cc1ccc2c(c1)N(C(=O)CCC(=O)NCCCN1CC(C)CC(C)C1)CCO2 (configuration not stated),-2,-3,2,1,2,3
S=c1[nH]nc(CCc2nc3ccccc3[nH]2)n1-c1ccccc1,7.8*,-3,1,-3,9,1
NC(=O)C1CCCN(S(=O)(=O)c2ccc(Br)cc2)C1 (configuration not stated),-2,-2,28*,1,15,3
CC1=CC2=C(OC1N(C)C)c1cccc3cccc(c13)C2=O (configuration not stated),3,7.3*,17,16,15,15
CSCCC(NC(=O)c1ccccc1Cl)C(=O)OCC(=O)N1CCCC1=O (configuration not stated),·,·,1,2,-4,-7
COc1cc(/C=N/Nc2nc(C)nc3c2cnn3-c2ccccc2)ccc1O,0,0,28*,·,9,5
